Values after ≈ are worked out from the molar mass of the structure shown.
Key:
Type in all cases: functional
Staphylococcus aureus [1] = assay: Antibacterial activity against Staphylococcus aureus ATCC 25923 after 18 to 24 hrs by two-fold broth microdilution assay
Outline: (§1)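 CLSI two-fold broth microdilution was used. Compounds were dissolved in DMSO, brought to 10 mg/mL in medium, then serially diluted in Mueller Hinton broth over 400–0.09 µg/mL. Overnight MHB cultures were diluted to 10^6 CFU/mL, and 10 µL was added per well. Plates were incubated 18–24 h at 37 °C, then 0.2 mg/mL INT was added for 30 min at 37 °C. MIC was the lowest concentration with no visible growth or pink colour, triplicate.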

Staphylococcus aureus [2] = assay: Antibacterial activity against Staphylococcus aureus ATCC 25923 assessed as diameter of zone of inhibition at 250 ug/disc after 24 hrs by disc diffusion method; settings: ATCC 25923, 24 h, read-out: DIZ
Outline: (§2)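 Bacteria were grown overnight at 37 °C in TSB to about 10^6 cfu/mL, and 100 µL was spread on Mueller Hinton agar. Sterile 6 mm discs were each loaded with 25 µL of a 10 mg/mL stock in 96% ethanol, giving 250 µg/disc. Ethanol served as the negative control. Plates were incubated 24 h at 37 °C. Inhibition zone diameter was measured including the disc, in triplicate, as mean ± SE.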

Enterococcus faecalis [3] = assay: Antibacterial activity against Enterococcus faecalis ATCC 29212 after 18 to 24 hrs by two-fold broth microdilution assay; outline: as §1
Pseudomonas aeruginosa [4] = assay: Antibacterial activity against Pseudomonas aeruginosa FNSST 982 assessed as diameter of zone of inhibition at 250 ug/disc after 24 hrs by disc diffusion method; settings: FNSST 982, 24 h, read-out: DIZ; outline: as §2
Clostridium perfringens [5] = assay: Antibacterial activity against Clostridium perfringens FNSST 4999 after 18 to 24 hrs by two-fold broth microdilution assay
Outline: (§3)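 CLSI two-fold broth microdilution. Compounds dissolved in DMSO, 10 mg/mL stock, serially diluted to 400–0.09 µg/mL in Mueller Hinton broth. Wells inoculated with 10^6 CFU/mL bacteria and incubated 18–24 h at 37 °C. 0.2 mg/mL INT added for 30 min. MIC taken as the lowest concentration with no visible growth or pink colour. Triplicate.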

Enterococcus faecalis [6] = assay: Antibacterial activity against Enterococcus faecalis ATCC 29212 assessed as diameter of zone of inhibition at 250 ug/disc after 24 hrs by disc diffusion method; settings: ATCC 29212, 24 h, read-out: DIZ; outline: as §2
Aeromonas hydrophila [7] = assay: Antibacterial activity against Aeromonas hydrophila FNSST 014 assessed as diameter of zone of inhibition at 250 ug/disc after 24 hrs by disc diffusion method; settings: FNSST 014, 24 h, read-out: DIZ; outline: as §2
Aspergillus fumigatus = assay: Antifungal activity against Aspergillus fumigatus FNSST 3833 assessed as diameter of zone of inhibition at 250 ug/disc after 72 hrs by disc diffusion method; settings: FNSST 3833, 72 h, read-out: DIZ
Outline: (§4)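 Fungi were grown overnight at 30 °C in Sabouraud dextrose broth to 10^4 cfu/mL, and 100 µL was spread on Sabouraud dextrose agar. 6 mm discs carried 250 µg (25 µL of a 10 mg/mL stock in 96% ethanol), with ethanol as the negative control. Incubation was at 30 °C for 48 h (yeast) or 72 h (molds). Zone diameter was read including the disc, in triplicate, mean ± SE.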

Bacillus cereus [8] = assay: Antibacterial activity against Bacillus cereus ATCC 11778 assessed as diameter of zone of inhibition at 250 ug/disc after 24 hrs by disc diffusion method; settings: ATCC 11778, 24 h, read-out: DIZ; outline: as §2
Escherichia coli [9] = assay: Antibacterial activity against Escherichia coli FNSST 982 assessed as diameter of zone of inhibition at 250 ug/disc after 24 hrs by disc diffusion method; settings: FNSST 982, 24 h, read-out: DIZ; outline: as §2
Escherichia coli [10] = assay: Antibacterial activity against Escherichia coli FNSST 982 after 18 to 24 hrs by two-fold broth microdilution assay; outline: as §1
Aeromonas hydrophila [11] = assay: Antibacterial activity against Aeromonas hydrophila FNSST 014 after 18 to 24 hrs by two-fold broth microdilution assay; outline: as §1
Klebsiella pneumoniae [12] = assay: Antibacterial activity against Klebsiella pneumoniae FNSST 011 assessed as diameter of zone of inhibition at 250 ug/disc after 24 hrs by disc diffusion method; settings: FNSST 011, 24 h, read-out: DIZ; outline: as §2
Talaromyces funiculosus = assay: Antifungal activity against Penicillium funiculosum FNSST 3724 assessed as diameter of zone of inhibition at 250 ug/disc after 72 hrs by disc diffusion method; settings: FNSST 3724, 72 h, read-out: DIZ; outline: as §4
Klebsiella pneumoniae [13] = assay: Antibacterial activity against Klebsiella pneumoniae FNSST 011 after 18 to 24 hrs by two-fold broth microdilution assay; outline: as §1
Pseudomonas aeruginosa [14] = assay: Antibacterial activity against Pseudomonas aeruginosa FNSST 982 after 18 to 24 hrs by two-fold broth microdilution assay; outline: as §1
Bacillus cereus [15] = assay: Antibacterial activity against Bacillus cereus ATCC 11778 after 18 to 24 hrs by two-fold broth microdilution assay; outline: as §1
Candida albicans = assay: Antifungal activity against Candida albicans ATCC 10231 assessed as diameter of zone of inhibition at 250 ug/disc after 48 hrs by disc diffusion method; settings: ATCC 10231, 48 h, read-out: DIZ; outline: as §4
Clostridium perfringens [16] = assay: Antibacterial activity against Clostridium perfringens FNSST 4999 assessed as diameter of zone of inhibition at 250 ug/disc after 24 hrs by disc diffusion method; settings: FNSST 4999, 24 h, read-out: DIZ
Outline: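 Disc diffusion per CLSI: 100 µL of 10^6 cfu/mL bacterial suspension spread on Mueller Hinton agar. 6 mm discs loaded with 25 µL of 10 mg/mL compound stock in 96% ethanol (250 µg/disc); ethanol as negative control. Incubated 24 h at 37 °C. Inhibition zone diameter measured in mm including the disc, triplicate, reported as mean ± SE.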

Aeromonas caviae [17] = assay: Antibacterial activity against TEM-1/CTX-M-15 expressing Aeromonas caviae isolate 260 after 18 to 24 hrs by two-fold broth microdilution assay; outline: as §1
Escherichia coli [18] = assay: Antibacterial activity against […] expressing Escherichia coli isolate 4024 after 18 to 24 hrs by two-fold broth microdilution assay; outline: as §3
Klebsiella pneumoniae [19] = assay: Antibacterial activity against TEM-1/SHV-12 expressing Klebsiella pneumoniae isolate 303 after 18 to 24 hrs by two-fold broth microdilution assay; outline: as §1
Escherichia coli [20] = assay: Antibacterial activity against TEM-1/SHV-12 expressing Escherichia coli isolate 237 after 18 to 24 hrs by two-fold broth microdilution assay; outline: as §3
[21] = tested on: Stenotrophomonas maltophilia; assay: Antibacterial activity against […] expressing Stenotrophomonas maltophilia isolate 125 after 18 to 24 hrs by two-fold broth microdilution assay; outline: as §1
Pseudomonas aeruginosa [22] = assay: Antibacterial activity against GIM-1 expressing Pseudomonas aeruginosa isolate 197 after 18 to 24 hrs by two-fold broth microdilution assay; outline: as §1
Kluyvera intermedia = assay: Antibacterial activity against TEM-1/SHV-12/[…] expressing Enterobacter intermedius isolate 243 after 18 to 24 hrs by two-fold broth microdilution assay; outline: as §1
Aeromonas hydrophila [23] = assay: Antibacterial activity against TEM-1/SHV-12 expressing Aeromonas hydrophila isolate 268 after 18 to 24 hrs by two-fold broth microdilution assay; outline: as §1
Enterobacter cloacae [24] = assay: Antibacterial activity against TEM-1/CTX-M-15 expressing Enterobacter cloacae isolate 62 after 18 to 24 hrs by two-fold broth microdilution assay
Escherichia coli [25] = assay: Antibacterial activity against […] expressing Escherichia coli isolate 235 after 18 to 24 hrs by two-fold broth microdilution assay; outline: as §3
Aeromonas caviae [26] = assay: Antibacterial activity against […] expressing Aeromonas caviae isolate 258 after 18 to 24 hrs by two-fold broth microdilution assay; outline: as §1
Acinetobacter baumannii = assay: Antibacterial activity against SIM-1 expressing Acinetobacter baumannii isolate 170 after 18 to 24 hrs by two-fold broth microdilution assay; outline: as §3
Enterobacter cloacae [27] = assay: Antibacterial activity against TEM-1/SHV-12 expressing Enterobacter cloacae isolate 306 after 18 to 24 hrs by two-fold broth microdilution assay
Enterobacter cloacae [28] = assay: Antibacterial activity against CTX-15 expressing Enterobacter cloacae isolate 51 after 18 to 24 hrs by two-fold broth microdilution assay

Row | SMILES | MIC (Staphylococcus aureus [1]) | zone of inhibition at 250 µg/disc (Staphylococcus aureus [2]) | MIC (Enterococcus faecalis [3]) | zone of inhibition at 250 µg/disc (Pseudomonas aeruginosa [4]) | MIC (Clostridium perfringens [5]) | zone of inhibition at 250 µg/disc (Enterococcus faecalis [6]) | zone of inhibition at 250 µg/disc (Aeromonas hydrophila [7]) | MIC (Aeromonas caviae [17]) | MIC (Klebsiella pneumoniae [19]) | MIC (Escherichia coli [20]) | MIC [21] | MIC (Pseudomonas aeruginosa [22]) | MIC (Kluyvera intermedia) | MIC (Aeromonas hydrophila [23]) | MIC (Enterobacter cloacae [24]) | MIC (Escherichia coli [25]) | MIC (Aeromonas caviae [26]) | MIC (Acinetobacter baumannii) | MIC (Enterobacter cloacae [27]) | MIC (Enterobacter cloacae [28]) | also measured
1 | O/N=C/c1nccn1-c1ccccc1 | 100 µg/mL (≈ 534 µM) | 10.1 mm | 6.25 µg/mL (≈ 33.4 µM) | 15.8 mm | 100 µg/mL (≈ 534 µM) | 15.7 mm | 17.7 mm |  |  |  |  |  |  |  |  |  |  |  |  |  | zone of inhibition at 250 µg/disc (Aspergillus fumigatus): 19.5 mm; zone of inhibition at 250 µg/disc (Bacillus cereus [8]): 15.4 mm; zone of inhibition at 250 µg/disc (Escherichia coli [9]): 17.8 mm; MIC (Escherichia coli [10]): 50 µg/mL (≈ 267 µM); MIC (Aeromonas hydrophila [11]): 50 µg/mL (≈ 267 µM); zone of inhibition at 250 µg/disc (Klebsiella pneumoniae [12]): 17.2 mm; zone of inhibition at 250 µg/disc (Talaromyces funiculosus): 17.9 mm; MIC (Klebsiella pneumoniae [13]): 100 µg/mL (≈ 534 µM); MIC (Pseudomonas aeruginosa [14]): 25 µg/mL (≈ 134 µM); MIC (Bacillus cereus [15]): 50 µg/mL (≈ 267 µM); zone of inhibition at 250 µg/disc (Candida albicans): 16.4 mm; zone of inhibition at 250 µg/disc (Clostridium perfringens [16]): 16.5 mm
2 | CC(C)(O/N=C(\C(=O)N[C@@H]1C(=O)N2C(C(=O)[O-])=C(C[n+]3ccccc3)CS[C@H]12)c1csc(N)n1)C(=O)O [CEFTAZIDIME] |  |  |  |  |  |  |  | 128 µg/mL (≈ 234 µM) | 128 µg/mL (≈ 234 µM) | 8 µg/mL (≈ 14.6 µM) | 128 µg/mL (≈ 234 µM) | 256 µg/mL (≈ 468 µM) | 8 µg/mL (≈ 14.6 µM) | 64 µg/mL (≈ 117 µM) | > 256 µg/mL | 64 µg/mL (≈ 117 µM) | 4 µg/mL (≈ 7.32 µM) | > 256 µg/mL | > 256 µg/mL | 16 µg/mL (≈ 29.3 µM) | MIC (Escherichia coli [18]): 16 µg/mL (≈ 29.3 µM)
3 | Cc1ccc(-n2ccnc2/C=N/O)cc1 | 32 µg/mL (≈ 159 µM) | 18.5 mm | 50 µg/mL (≈ 248 µM) | 10.9 mm | 100 µg/mL (≈ 497 µM) | 13.8 mm | 15.7 mm |  |  |  |  |  |  |  |  |  |  |  |  |  | zone of inhibition at 250 µg/disc (Aspergillus fumigatus): 16.3 mm; zone of inhibition at 250 µg/disc (Bacillus cereus [8]): 14.6 mm; zone of inhibition at 250 µg/disc (Escherichia coli [9]): 14.9 mm; MIC (Escherichia coli [10]): 25 µg/mL (≈ 124 µM); MIC (Aeromonas hydrophila [11]): 25 µg/mL (≈ 124 µM); zone of inhibition at 250 µg/disc (Klebsiella pneumoniae [12]): 9.3 mm; zone of inhibition at 250 µg/disc (Talaromyces funiculosus): 15.4 mm; MIC (Klebsiella pneumoniae [13]): 100 µg/mL (≈ 497 µM); MIC (Pseudomonas aeruginosa [14]): 50 µg/mL (≈ 248 µM); MIC (Bacillus cereus [15]): 50 µg/mL (≈ 248 µM); zone of inhibition at 250 µg/disc (Candida albicans): 20.2 mm; zone of inhibition at 250 µg/disc (Clostridium perfringens [16]): 12.6 mm
4 | C[C@@H](O)[C@H]1C(=O)N2C(C(=O)O)=C(SCCNC=N)C[C@H]12 [IMIPENEM ANHYDROUS] |  |  |  |  |  |  |  | 2 µg/mL (≈ 6.68 µM) | 0.12 µg/mL (≈ 0.401 µM) | 0.125 µg/mL (≈ 0.418 µM) | 0.12 µg/mL (≈ 0.401 µM) | > 8 µg/mL | 0.12 µg/mL (≈ 0.401 µM) | 0.06 µg/mL (≈ 0.2 µM) | 0.25 µg/mL (≈ 0.835 µM) | 0.06 µg/mL (≈ 0.2 µM) | 0.25 µg/mL (≈ 0.835 µM) | 8 µg/mL (≈ 26.7 µM) | 0.25 µg/mL (≈ 0.835 µM) | 8 µg/mL (≈ 26.7 µM) | 
5 | NC[C@H]1O[C@H](O[C@H]2[C@H](O)[C@@H](O[C@H]3O[C@H](CO)[C@@H](O)[C@H](N)[C@H]3O)[C@H](N)C[C@@H]2N)[C@H](N)C[C@@H]1O [TOBRAMYCIN] |  |  |  |  |  |  |  | 32 µg/mL (≈ 68.4 µM) | 2 µg/mL (≈ 4.28 µM) | 64 µg/mL (≈ 137 µM) | 8 µg/mL (≈ 17.1 µM) | 16 µg/mL (≈ 34.2 µM) | > 32 µg/mL | 16 µg/mL (≈ 34.2 µM) | 32 µg/mL (≈ 68.4 µM) | 16 µg/mL (≈ 34.2 µM) | 32 µg/mL (≈ 68.4 µM) | 16 µg/mL (≈ 34.2 µM) | 16 µg/mL (≈ 34.2 µM) | > 32 µg/mL | MIC (Escherichia coli [18]): 32 µg/mL (≈ 68.4 µM)

— ChEMBL document CHEMBL3091449, “Synthesis and antimicrobial profile of N-substituted imidazolium oximes and their monoquaternary salts against multidrug resistant bacteria” (2013)
